From ChEMBL document CHEMBL5260840 (J Med Chem, 2019)
pIC50: −log10 of the molar value. The source made the active and inactive calls. The calls are words filed in the database; no cut-off is given here.

Experiments:
[1] = molecular target: T1, von Hippel-Lindau disease tumor suppressor/Bromodomain-containing protein 9 (Homo sapiens) (UniProt Q9H8M2+P40337); assay: PROTAC activity at VHL/BRD9 in human Ri-1 cells assessed as remaining BRD9 protein level at 10 nM incubated for 1 hrs by Western blot analysis relative to control; format: cell-based
Method in brief: (§1)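 Ri-1 cells exposed to compound for the stated time before harvest; BRD9, BRD7 and β-actin measured by Western blot, band intensities quantified and set against DMSO-treated control.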

[2] = molecular target: T2, von Hippel-Lindau disease tumor suppressor/Bromodomain-containing protein 7 (Homo sapiens) (UniProt Q9NPI1+P40337); assay: PROTAC activity at VHL/BRD7 in human Ri-1 cells assessed as BRD7 protein degradation at 100 nM pre-incubated for 30 mins with VH298 followed by compound addition and measured after 4 hrs by Western blot analysis; format: cell-based
[3] = Kinetic aqueous solubility of the compound by laser nephelometry; format: physicochemical; settings: read-out: Kinetic_solubility
Method in brief: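 Laser nephelometry. DMSO stocks serially diluted from 10 mM to 0.5 mM, then mixed into water to give final 250–12 µM with 2.5% final DMSO. Triplicate aliquots read immediately.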

[4] = molecular target: T1, von Hippel-Lindau disease tumor suppressor/Bromodomain-containing protein 9 (Homo sapiens); assay: PROTAC activity at VHL/BRD9 in human Ri-1 cells assessed as remaining BRD9 protein level at 10 nM incubated for 4 hrs by Western blot analysis relative to control; format: cell-based; method in brief: as §1
[5] = molecular target: T2, von Hippel-Lindau disease tumor suppressor/Bromodomain-containing protein 7 (Homo sapiens); assay: PROTAC activity at VHL/BRD7 in human Ri-1 cells assessed as remaining BRD7 protein level at 10 nM incubated for 4 hrs by Western blot analysis relative to control; format: cell-based
[6] = molecular target: T2, von Hippel-Lindau disease tumor suppressor/Bromodomain-containing protein 7 (Homo sapiens); assay: PROTAC activity at VHL/BRD7 in human Ri-1 cells assessed as remaining BRD7 protein level at 100 nM incubated for 24 hrs by Western blot analysis relative to control; format: cell-based; method in brief: as §1
[7] = molecular target: T1, von Hippel-Lindau disease tumor suppressor/Bromodomain-containing protein 9 (Homo sapiens); assay: PROTAC activity at VHL/BRD9 in human Ri-1 cells assessed as remaining BRD9 protein level at 1 uM incubated for 2 hrs by Western blot analysis relative to control; format: cell-based; method in brief: as §1
[8] = molecular target: T1, von Hippel-Lindau disease tumor suppressor/Bromodomain-containing protein 9 (Homo sapiens); assay: PROTAC activity at VHL/BRD9 in human Ri-1 cells assessed as remaining BRD9 protein level at 100 nM incubated for 24 hrs by Western blot analysis relative to control; format: cell-based; method in brief: as §1
[9] = molecular target: T2, von Hippel-Lindau disease tumor suppressor/Bromodomain-containing protein 7 (Homo sapiens); assay: PROTAC activity at VHL/BRD7 in human Ri-1 cells assessed as remaining BRD7 protein level at 10 nM incubated for 30 mins by Western blot analysis relative to control; format: cell-based
[10] = molecular target: T1, von Hippel-Lindau disease tumor suppressor/Bromodomain-containing protein 9 (Homo sapiens); assay: PROTAC activity at VHL/BRD9 in human Ri-1 cells assessed as BRD9 protein degradation at 100 nM incubated for 4 hrs by MS proteomics analysis; format: cell-based
Method in brief: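 RI-1 cells treated in triplicate with compound (100 nM) or DMSO for 4 h; whole-cell proteome quantified by MS (6273 proteins), fold change versus control with t-test P-values.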

[11] = molecular target: T1, von Hippel-Lindau disease tumor suppressor/Bromodomain-containing protein 9 (Homo sapiens); assay: PROTAC activity at VHL/BRD9 in human Ri-1 cells assessed as remaining BRD9 protein level at 1 nM incubated for 8 hrs by Western blot analysis relative to control; format: cell-based; method in brief: as §1
[12] = molecular target: T2, von Hippel-Lindau disease tumor suppressor/Bromodomain-containing protein 7 (Homo sapiens); assay: PROTAC activity at VHL/BRD7 in human Ri-1 cells assessed as remaining BRD7 protein level at 1 nM incubated for 2 hrs by Western blot analysis relative to control; format: cell-based
[13] = molecular target: T2, von Hippel-Lindau disease tumor suppressor/Bromodomain-containing protein 7 (Homo sapiens); assay: PROTAC activity at VHL/BRD7 in human Ri-1 cells assessed as remaining BRD7 protein level at 1 nM incubated for 8 hrs by Western blot analysis relative to control; format: cell-based
[14] = molecular target: T1, von Hippel-Lindau disease tumor suppressor/Bromodomain-containing protein 9 (Homo sapiens); assay: PROTAC activity at VHL/BRD9 in human Ri-1 cells assessed as remaining BRD9 protein level at 1 nM incubated for 2 hrs by Western blot analysis relative to control; format: cell-based; method in brief: as §1
[15] = molecular target: T2, von Hippel-Lindau disease tumor suppressor/Bromodomain-containing protein 7 (Homo sapiens); assay: PROTAC activity at VHL/BRD7 in human Ri-1 cells assessed as remaining BRD7 protein level at 10 nM incubated for 8 hrs by Western blot analysis relative to control; format: cell-based; method in brief: as §1
[16] = molecular target: T2, von Hippel-Lindau disease tumor suppressor/Bromodomain-containing protein 7 (Homo sapiens); assay: PROTAC activity at VHL/BRD7 in human Ri-1 cells assessed as maximal degradation by Western blot analysis relative to control; format: cell-based
[17] = molecular target: T1, von Hippel-Lindau disease tumor suppressor/Bromodomain-containing protein 9 (Homo sapiens); assay: PROTAC activity at VHL/BRD9 in human Ri-1 cells assessed as remaining BRD9 protein level at 100 nM incubated for 48 hrs by Western blot analysis relative to control; format: cell-based; method in brief: as §1
A204 = assay: Antiproliferative activity against human A204 cells assessed as inhibition of cell growth incubated for 7 days by CellTiterGlo assay; format: functional, cell-based; settings: A204, 168 h
[18] = molecular target: T2, von Hippel-Lindau disease tumor suppressor/Bromodomain-containing protein 7 (Homo sapiens); assay: PROTAC activity at VHL/BRD7 in human Ri-1 cells assessed as BRD7 protein degradation in the presence of MLN4924 by Western blot analysis; format: cell-based
[19] = molecular target: T2, von Hippel-Lindau disease tumor suppressor/Bromodomain-containing protein 7 (Homo sapiens); assay: PROTAC activity at VHL/HiBiT-tagged BRD7 expressed in HEK293 assessed as BRD7 ubiquitination at 1 uM measured upto 60 mins by NanoBRET assay; format: cell-based
[20] = molecular target: T2, von Hippel-Lindau disease tumor suppressor/Bromodomain-containing protein 7 (Homo sapiens); assay: PROTAC activity at VHL/BRD7 in human Ri-1 cells assessed as remaining BRD7 protein level at 1 uM incubated for 8 hrs by Western blot analysis relative to control; format: cell-based
[21] = molecular target: T2, von Hippel-Lindau disease tumor suppressor/Bromodomain-containing protein 7 (Homo sapiens); assay: PROTAC activity at VHL/BRD7 in human HeLa cells assessed as remaining BRD7 protein level at 1 uM incubated for 4 hrs by Western blot analysis relative to control; format: cell-based
[22] = molecular target: T2, von Hippel-Lindau disease tumor suppressor/Bromodomain-containing protein 7 (Homo sapiens); assay: PROTAC activity at VHL/BRD7 in human Ri-1 cells assessed as remaining BRD7 protein level at 100 nM incubated for 30 mins by Western blot analysis relative to control; format: cell-based; method in brief: as §1
[23] = molecular target: T1, von Hippel-Lindau disease tumor suppressor/Bromodomain-containing protein 9 (Homo sapiens); assay: PROTAC activity at VHL/BRD9 in human Ri-1 cells assessed as remaining BRD9 protein level at 0.1 nM incubated for 8 hrs by Western blot analysis relative to control; format: cell-based; method in brief: as §1
[24] = molecular target: T1, von Hippel-Lindau disease tumor suppressor/Bromodomain-containing protein 9 (Homo sapiens); assay: PROTAC activity at VHL/BRD9 in human Ri-1 cells assessed as remaining BRD9 protein level at 100 nM incubated for 2 hrs by Western blot analysis relative to control; format: cell-based; method in brief: as §1
[25] = molecular target: T1, von Hippel-Lindau disease tumor suppressor/Bromodomain-containing protein 9 (Homo sapiens); assay: PROTAC activity at VHL/BRD9 in human Ri-1 cells assessed as remaining BRD9 protein level at 10 nM incubated for 30 mins by Western blot analysis relative to control; format: cell-based; method in brief: as §1
[26] = molecular target: T1, von Hippel-Lindau disease tumor suppressor/Bromodomain-containing protein 9 (Homo sapiens); assay: PROTAC activity at VHL/BRD9 in human Ri-1 cells assessed as BRD9 protein degradation in the presence of MLN4924 by Western blot analysis; format: cell-based; method in brief: as §1
[27] = molecular target: T1, von Hippel-Lindau disease tumor suppressor/Bromodomain-containing protein 9 (Homo sapiens); assay: PROTAC activity at VHL/BRD9 in human Ri-1 cells assessed as remaining BRD9 protein level at 10 nM incubated for 48 hrs by Western blot analysis relative to control; format: cell-based; method in brief: as §1
[28] = molecular target: T2, von Hippel-Lindau disease tumor suppressor/Bromodomain-containing protein 7 (Homo sapiens); assay: PROTAC activity at VHL/BRD7 in human Ri-1 cells assessed as remaining BRD7 protein level at 100 nM incubated for 4 hrs by Western blot analysis relative to control; format: cell-based; method in brief: as §1
[29] = molecular target: T2, von Hippel-Lindau disease tumor suppressor/Bromodomain-containing protein 7 (Homo sapiens); assay: PROTAC activity at VHL/BRD7 in human Ri-1 cells assessed as remaining BRD7 protein level at 10 nM incubated for 1 hrs by Western blot analysis relative to control; format: cell-based
[30] = molecular target: T1, von Hippel-Lindau disease tumor suppressor/Bromodomain-containing protein 9 (Homo sapiens); assay: PROTAC activity at VHL/BRD9 in human Ri-1 cells assessed as remaining BRD9 protein level at 1 uM incubated for 8 hrs by Western blot analysis relative to control; format: cell-based; method in brief: as §1
[31] = molecular target: T1, von Hippel-Lindau disease tumor suppressor/Bromodomain-containing protein 9 (Homo sapiens); assay: PROTAC activity at VHL/BRD9 in human Ri-1 cells assessed as remaining BRD9 protein level at 100 nM incubated for 4 hrs by Western blot analysis relative to control; format: cell-based; method in brief: as §1

T2 sequence (P40337 whole entry, looked up): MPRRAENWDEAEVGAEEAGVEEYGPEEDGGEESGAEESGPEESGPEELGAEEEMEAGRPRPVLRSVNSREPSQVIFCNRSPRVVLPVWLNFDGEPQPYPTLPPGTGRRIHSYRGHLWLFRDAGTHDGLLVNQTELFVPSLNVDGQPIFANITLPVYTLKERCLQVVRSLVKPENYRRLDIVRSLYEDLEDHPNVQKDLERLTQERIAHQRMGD
T2 sequence (Q9NPI1 whole entry, looked up): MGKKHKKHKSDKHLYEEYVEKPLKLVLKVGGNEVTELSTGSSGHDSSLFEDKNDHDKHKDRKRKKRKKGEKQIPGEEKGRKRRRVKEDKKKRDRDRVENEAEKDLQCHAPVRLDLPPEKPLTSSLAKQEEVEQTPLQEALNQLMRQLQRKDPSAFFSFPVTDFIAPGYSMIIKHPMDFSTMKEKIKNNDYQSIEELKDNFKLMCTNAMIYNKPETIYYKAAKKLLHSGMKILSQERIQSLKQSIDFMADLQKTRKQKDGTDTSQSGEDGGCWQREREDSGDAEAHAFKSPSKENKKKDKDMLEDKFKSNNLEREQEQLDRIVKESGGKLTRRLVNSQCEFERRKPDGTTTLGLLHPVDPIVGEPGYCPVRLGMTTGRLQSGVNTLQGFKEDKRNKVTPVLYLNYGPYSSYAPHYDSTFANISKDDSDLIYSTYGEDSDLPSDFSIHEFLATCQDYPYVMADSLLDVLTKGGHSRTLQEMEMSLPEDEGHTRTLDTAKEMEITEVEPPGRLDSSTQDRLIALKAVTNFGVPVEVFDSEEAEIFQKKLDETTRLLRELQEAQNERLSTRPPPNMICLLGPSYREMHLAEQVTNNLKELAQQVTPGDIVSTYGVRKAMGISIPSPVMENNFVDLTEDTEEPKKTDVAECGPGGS
T1 sequence (P40337 whole entry, looked up): as the sequence (P40337 whole entry, looked up) above
T1 sequence (Q9H8M2 whole entry, looked up): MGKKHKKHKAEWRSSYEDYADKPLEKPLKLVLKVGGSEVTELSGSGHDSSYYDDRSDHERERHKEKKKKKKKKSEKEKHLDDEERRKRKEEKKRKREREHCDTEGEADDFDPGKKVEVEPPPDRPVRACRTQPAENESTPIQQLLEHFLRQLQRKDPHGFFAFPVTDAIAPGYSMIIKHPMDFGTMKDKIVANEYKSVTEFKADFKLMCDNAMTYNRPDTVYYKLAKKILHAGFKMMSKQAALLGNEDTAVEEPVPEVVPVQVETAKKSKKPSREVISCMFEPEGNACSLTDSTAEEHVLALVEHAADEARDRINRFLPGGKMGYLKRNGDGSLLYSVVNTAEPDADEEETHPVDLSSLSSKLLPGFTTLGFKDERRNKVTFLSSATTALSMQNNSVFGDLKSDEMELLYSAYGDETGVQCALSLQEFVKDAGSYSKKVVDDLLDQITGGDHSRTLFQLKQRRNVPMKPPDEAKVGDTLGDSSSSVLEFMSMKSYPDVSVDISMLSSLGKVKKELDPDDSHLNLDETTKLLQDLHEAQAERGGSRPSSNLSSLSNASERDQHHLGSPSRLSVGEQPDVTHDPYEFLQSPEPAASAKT

For `COc1cc(-c2cn(C)c(=O)c3cnccc23)cc(OC)c1CN1CCN(CCCCCOc2cc(-c3scnc3C)ccc2CNC(=O)[C@@H]2C[C@@H](O)CN2C(=O)[C@@H](NC(=O)C2(F)CC2)C(C)(C)C)CC1`, the Activity [1] was 64%, the Activity [2] was “inactive” and the solubility kinetic [3] was at most 100 µM. It also gave an Activity [4] of 31%, an Activity [5] of 42% and an Activity [6] of 4%. The Activity [7] was 52%, the Activity [8] was 2% and the Activity [9] was 70%. For the same compound, the Activity [10] was “Active”, the Activity [11] was 62% and the Activity [12] was 92%. For the same compound, the Activity [13] was 100%, the Activity [14] was 98% and the Activity [15] was 33%. The Emax [16] was over 90%, the Activity [17] was 2% and the pIC50 (A204) was 7.40. For the same compound, the Activity [18] was “inactive”, the Activity [19] was “Active” and the Activity [20] was 5%. For the same compound, the Activity [21] was 10%, the Activity [22] was 40% and the Activity [23] was 80%. The Activity [24] was 21%, the Activity [25] was 50% and the Activity [26] was “inactive”. For the same compound, the Activity [27] was 2%, the Activity [28] was 7% and the Activity [29] was 70%. It also gave an Activity [30] of 16% and an Activity [31] of 10%.
